Reference: the RNAGym collection of RNA variant scans (doi:10.1126/science.aae0568)
Variants at the floor of the assay were thinned out.

B1: tRNA (parent)
chain: GUUCCGUUGGCGUAAUGGUAACGCGUCUCCCUCCUAAGGAGAAGACUGCGGGUUCGAGUCCCGUACGGAACG

Variants of: B1
Assay: yeast fitness relative to wild type (ratio to wild type); higher = fitter; tRNA-Arg(CCU), competitive growth, 37 C, YPD
In short: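 Amplicons of the tRNA-Arg(CCU) gene were sequenced, 100-nucleotide paired-end, from the start population and from each end population of a pooled yeast competition. The competition, in six parallel replicates, lasted 24 hours in YPD at 37°C. Fitness relative to wild type was calculated from changes in genotype frequencies. Genotypes had to have ≥ 100 starting reads, and estimates < 0.5 were set to 0.5.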

Row | Variant | yeast fitness
1 | C11A C49U C61U | ≤ 0.5
2 | C11A A37U C62A C66U | ≤ 0.5
3 | C11A A42C G51A A69C | ≤ 0.5
4 | C11G A42U A65G C66G G68A | ≤ 0.5
5 | C11G G41A U53C | ≤ 0.5
6 | C11G A57U C66U | ≤ 0.5
7 | C11A C24G U47G G68C | ≤ 0.5
8 | C11A A21C C30U C66U | 0.539
9 | C11A A45G | 0.603
10 | C11G C33U A36G C55U | ≤ 0.5
11 | C11G U28A A65U A69U | ≤ 0.5
12 | C11G A36U A40C | 0.612
13 | C11A U28G C33A A42C | ≤ 0.5
14 | C11A G68U | 0.54
15 | C11G C30A U47G U53C | 0.597
16 | C11A A43G C46G A65U | ≤ 0.5
17 | C11A C33U A43U | 0.532
18 | C11U A20U U26C | ≤ 0.5
19 | C11G C24U C49U | ≤ 0.5
20 | C11G G39C | 0.6
21 | C11G A40C | 0.6
22 | C11G U54C C62U | ≤ 0.5
23 | C11G G58A A70G | 0.659
24 | C11A C27U C33U U35C | 0.634

Row | Variant | yeast fitness
25 | C11A G12A G25A | 0.604
26 | C11G C24U U28C A42G C60U C62G | ≤ 0.5
27 | C11A C31A U32C G44C A65G | ≤ 0.5
28 | C11A U53A C62G | ≤ 0.5
29 | C11A G17C U47A G68C | ≤ 0.5
30 | C11A U19G A36G C66U | ≤ 0.5
31 | C11G G23C A37G A57C | 0.979
32 | C11U A14C C30G A40G C49A G68A | 0.537
33 | C11G G39C G50C | 0.545
34 | C11A C34G G50A | 0.681
35 | C11A G52C C66U A69C | ≤ 0.5
36 | C11U A20C C22G | 0.576
37 | C11A A21U C34A | ≤ 0.5
38 | C11G A37C A42G C66G G68U | ≤ 0.5
39 | C11G C60G A65C | ≤ 0.5
40 | C11G C24G C27A U28C A65U | 0.533
41 | C11A A15U A21U A36C A37U | 0.56
42 | C11G G18A G23A C60G | ≤ 0.5
43 | C11G U32A A37C G39A A43G G58C C60A C62U | ≤ 0.5
44 | C11G A20U A45C | ≤ 0.5
45 | C11A C31G A42U G67A | ≤ 0.5
46 | C11G C30A | 0.588
47 | C11U A36U A70U | 0.694
48 | C11A C30G C31U U32C G52A U59C | ≤ 0.5

Row | Variant | yeast fitness
49 | C11G A15U C31A A70C | ≤ 0.5
50 | C11G C29U C34U C62A C66U | 0.565
51 | C11A C62U | 0.616
52 | C11A C62A | ≤ 0.5
53 | C11G C31U | 0.632
54 | C11U A20U C22A C66G | ≤ 0.5
55 | C11G C29U A36C A42G C46G | ≤ 0.5
56 | C11U A21G U59A C62G | 0.502
57 | C11G U13A | 1.03
58 | C11G U13G | 0.599
59 | C11G C55G A57C | ≤ 0.5
60 | C11G A36U A42G A43C C49U A57U A65C | ≤ 0.5
61 | C11A C34G U35G G39A | ≤ 0.5
62 | C11U A20U C24U C29A U59A G67C A69C | ≤ 0.5
63 | C11G C24U U35A | 0.622
64 | C11G C29A | 0.518
65 | C11A C30U A42C | ≤ 0.5
66 | C11G U32A A37C G39A A43G U54C C62G | ≤ 0.5
67 | C11G C27G A42C A45C | ≤ 0.5
68 | C11A C33U C49U C60G | ≤ 0.5
69 | C11A U53C | 0.556
70 | C11A U53A | 0.59
71 | C11U A20G C29G C34G U54C | ≤ 0.5
72 | C11G A14U C22A C29G C34A | ≤ 0.5

Row | Variant | yeast fitness
73 | C11G A21U C30A G44A G52C A65U | 0.507
74 | C11G C24G C27A U28C G67A | ≤ 0.5
75 | C11A C61G | ≤ 0.5
76 | C11G G41C C55U G58A | ≤ 0.5
77 | C11G C24G C60A G68A | ≤ 0.5
78 | C11G G12C | 0.7
79 | C11A U16A C29G A42C G51A | ≤ 0.5
80 | C11U A21G A37U G41A | ≤ 0.5
81 | C11A C55G | 0.535
82 | C11A A42C | 0.606
83 | C11A C27U C31U C34G A40G | ≤ 0.5
84 | C11A A70U | 0.581
85 | C11G G50U C62G | ≤ 0.5
86 | C11A C46U G48A C55U U59A | ≤ 0.5
87 | C11U A15C G17C C22U C34G | ≤ 0.5
88 | C11A G18A | 0.58
89 | C11G A15U G58U C66A A70C | ≤ 0.5
90 | C11G C61U G68A | ≤ 0.5
91 | C11G C49U C61A | 0.582
92 | C11G A42U A43C | ≤ 0.5
93 | C11G C66A | ≤ 0.5
94 | C11G C66U | 0.615
95 | C11G U16C C27G | ≤ 0.5
96 | C11A G18C A45C A57C G68C | ≤ 0.5

Row | Variant | yeast fitness
97 | C11G A20C C49A U54G | ≤ 0.5
98 | C11A G25C C29U | ≤ 0.5
99 | C11G C24G C30U A43U C60G A65C | ≤ 0.5
100 | C11U A21G C29G C61G | ≤ 0.5
101 | C11U A20G G48A C55G A57U | ≤ 0.5
102 | C11A A21C C31A C55U G68C | ≤ 0.5
103 | C11A C46U A70G | 0.56
104 | C11G A14U U59G | ≤ 0.5
105 | C11A C27G C62U G68A | ≤ 0.5
106 | C11A U26C C29G C31U | 0.655
107 | C11G U35A C62A C66G | ≤ 0.5
108 | C11G A21C G56A | ≤ 0.5
109 | C11U A21G C24A C49U A65C | ≤ 0.5
110 | C11G A14U U19A G25A C34U C60U G68A | 0.517
111 | C11G G12A C60U A70G | ≤ 0.5
112 | C11U A20G C22A G23C U28G A43G A57G A70U | 0.587
113 | C11G U16A C22U A45U | ≤ 0.5
114 | C11A C30U C33G U64C | ≤ 0.5
115 | C11G U47A G52A G58C G63C C66G | 0.664
116 | C11A G50A | 0.651
117 | C11G A21U C24U | ≤ 0.5
118 | C11G A14G A15U G23C U53A C62U | ≤ 0.5
119 | C11G C66A A69U | ≤ 0.5
120 | C11G C24G C27A U28C C66U | ≤ 0.5

Row | Variant | yeast fitness
121 | C11U A20U G39A U64C A65C | ≤ 0.5
122 | C11A A36G A43U | ≤ 0.5
123 | C11U A15C A36C A37U | ≤ 0.5
124 | C11A C27A A70G | ≤ 0.5
125 | C11G A21G C31G | ≤ 0.5
126 | C11U A21C A36G | ≤ 0.5
127 | C11A C62G G63A | ≤ 0.5
128 | C11A C22G | 0.623
129 | C11U A14U U16C | ≤ 0.5
130 | C11A C46U U64C | ≤ 0.5
131 | C11U A36C G68C | ≤ 0.5
132 | C11A A20G C46U G50C C60A | ≤ 0.5
133 | C11A A37C C49G C55G | ≤ 0.5
134 | C11G A21G A57G | ≤ 0.5
135 | C11G G67A | 0.635
136 | C11A C27G U35A A43U U54C A65G | 0.659
137 | C11G U35A C66U | 0.51
138 | C11A A21G C33G A36U G44A U59C | ≤ 0.5
139 | C11G C30U A37C C46U | 0.664
140 | C11U A14G U16G C24G U26C U47G G50C C66A | ≤ 0.5
141 | C11G C27G C66U | ≤ 0.5
142 | C11A U19A A42U A45C C55U A69C | 0.538
143 | C11U A36U G39A | ≤ 0.5
144 | C11G U26C G67C A69C | ≤ 0.5

Row | Variant | yeast fitness
145 | C11G U16C C22U G68U | ≤ 0.5
146 | C11U A20G G23C C31U C46G A70U | ≤ 0.5
147 | C11A C27G C33U G56A C61G | ≤ 0.5
148 | C11G G17C C34A A43C G56C | ≤ 0.5
149 | C11G C49A G67C | ≤ 0.5
150 | C11G C22U A36C G52C C66U | ≤ 0.5
151 | C11U A20C C49G G67A | ≤ 0.5
152 | C11A C27U C30A A43C C60U | ≤ 0.5
153 | C11A A21U C66U | ≤ 0.5
154 | C11U A21C C22G U54C C62A | ≤ 0.5
155 | C11G C31G A36U | ≤ 0.5
156 | C11G G12A A42U C61A A65U | 0.528
157 | C11A C27G C30G G44C | 0.538
158 | C11A C24U C60A | ≤ 0.5
159 | C11A C31G A42U C62U U64A | ≤ 0.5
160 | C11A U35A C61U C62U C66A | ≤ 0.5
161 | C11G A37U C46U G63U | ≤ 0.5
162 | C11G C22U C27U U47A G52C | 0.67
163 | C11G U54C | 0.512
164 | C11A C22G G67A G68C | ≤ 0.5
165 | C11A C31G C62G | 0.506
166 | C11U A20U | 0.75
167 | C11G C33A A42C | 0.7
